Measured values of several laboratories.
Compare with care: the assays were run in different laboratories.
BRAF: Serine/threonine-protein kinase B-raf (BRAF, Homo sapiens, UniProt P15056)

For O=c1[nH]c2ccccc2n1C1CCN(Cc2ccc(-c3[nH]c4cc5ncnc5cc4nc3-c3ccccc3)cc2)CC1, the remaining signal was 101% (BRAF; cell-free assay; 0.5 µM).
The remaining binding of Cc1nn(C)cc1-c1nc2c(N3CCN(Cc4ccc(Cl)cc4)CC3)c(Cl)cnc2[nH]1 is reported as 100% (Serine/threonine-protein kinase B-raf (BRAF, Homo sapiens, UniProt P15056, V600E); binding, competition with immobilised ligand; 1 µM).
With CNS(=O)(=O)Nc1nccc(Cc2c(C)c3ccc(Oc4ncccn4)cc3oc2=O)c1F the inhibition was 89% (BRAF; cell-free assay, competition with immobilised ligand; 10 µM).
N#CC1(c2ccccn2)CCN(Cc2cc(C(=O)O)c(=O)n3ccccc23)CC1 has a remaining binding of 93% (BRAF; cell-free assay, competition with immobilised ligand; 1 µM).
The inhibition of Cn1cc(-c2cccc(N3CCc4c(sc5c4CC(C)(C)C5)C3=O)c2CO)cc(Nc2ccncn2)c1=O is reported as 21% (BRAF; enzyme activity, inhibitor; 1 µM).
The inhibition of C#Cc1n[nH]c2c(-c3cn([C@@H](C)c4ccccc4)c(=O)[nH]c3=O)cc(F)cc12 is reported as -2.9% (BRAF; enzyme activity, inhibitor; 0.1 µM).
For Cn1cc(-c2cc(F)cc(N3CCn4c(cc5c4CCCC5)C3=O)c2CO)cc(Nc2ccc(N3CCN(C4COC4)CC3)cn2)c1=O, the inhibition was 7% (BRAF; enzyme activity, inhibitor; 0.1 µM).
The inhibition of C#Cc1n[nH]c2c(-c3cn(C(C)c4ccccn4)c(=O)[nH]c3=O)cc(F)cc12 (centres unmarked) is reported as -2.7% (BRAF; enzyme activity, inhibitor; 1 µM).
With COc1ncccc1-c1cnn2ccc(N3CCN(C(=O)OC(C)C)CC3)nc12 the remaining binding was 100% (BRAF; binding, competition with immobilised ligand; 1 µM).
Nc1ncc(-c2nc(N3CCOCC3)nc(N3CCOCC3)n2)c(C(F)F)n1 has a remaining binding of 36% (BRAF; binding, competition with immobilised ligand; 10 µM).
With Cn1cncc1[C@@](O)(COc1ccc(C#N)cc1-c1ccc(OC(F)(F)F)cc1)c1ccc(C#N)cc1 the remaining binding was 100% (BRAF; cell-free assay, competition with immobilised ligand; 1 µM).
